pIC50: −log10 of the molar value.
Legend:
human 11β-HSD1 = human 11β-HSD1 (Homo sapiens, UniProt P28845); experiment: 11β-HSD1 inhibition cellular assay; type: cell-based; conditions: for pIC50: IC50, human 11β-HSD1, HEK293 cell line transfected with human HSD11B1 gene, mean of three measurements, variance less than 20 %; for inhibition at 1 µM: HEK293, read-out: Percent inhibition
mouse 11β-HSD1 = mouse 11β-HSD1 (Mus musculus, UniProt P50172); experiment: Inhibition of mouse 11β-HSD1; type: cell-based
Sequence of mouse 11β-HSD1 (P50172 whole entry): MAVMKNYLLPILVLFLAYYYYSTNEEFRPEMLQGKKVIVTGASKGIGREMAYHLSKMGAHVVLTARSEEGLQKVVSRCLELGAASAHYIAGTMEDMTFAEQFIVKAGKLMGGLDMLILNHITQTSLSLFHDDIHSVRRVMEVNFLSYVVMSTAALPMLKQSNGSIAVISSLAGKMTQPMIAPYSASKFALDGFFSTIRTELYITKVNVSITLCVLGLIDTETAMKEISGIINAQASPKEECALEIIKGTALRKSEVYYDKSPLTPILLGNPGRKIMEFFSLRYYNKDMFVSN

[1] = Membrane permeability in the Caco-2 cell model; type: in vitro ADME; conditions: human
In short: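 Caco-2 monolayer permeability. Test compound was applied at 20 μm, and the apparent permeability coefficient (Papp) was determined in the apical-to-basolateral direction.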

human 11β-HSD2 = molecular target: T1, human 11β-HSD2 (Homo sapiens, UniProt P80365); experiment: Selectivity: inhibition of human 11β-HSD2; type: cell-based; conditions: at a concentration of 10 μM (data not shown)
T1 sequence (P80365 1-405): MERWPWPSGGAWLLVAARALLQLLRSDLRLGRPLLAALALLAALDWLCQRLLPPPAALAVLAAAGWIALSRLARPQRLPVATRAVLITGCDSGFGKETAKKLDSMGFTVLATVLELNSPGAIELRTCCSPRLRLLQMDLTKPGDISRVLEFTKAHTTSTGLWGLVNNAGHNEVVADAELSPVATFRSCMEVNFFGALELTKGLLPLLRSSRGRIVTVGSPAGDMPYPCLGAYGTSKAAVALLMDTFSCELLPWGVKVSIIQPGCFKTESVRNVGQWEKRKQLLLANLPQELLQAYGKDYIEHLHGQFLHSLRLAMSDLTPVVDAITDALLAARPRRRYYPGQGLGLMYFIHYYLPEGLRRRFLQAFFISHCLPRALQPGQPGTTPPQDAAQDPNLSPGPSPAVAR

17β-HSD1 = molecular target: T2, 17β-HSD1 (Homo sapiens, UniProt P14061); experiment: Selectivity: inhibition of 17β-HSD1; conditions: at a concentration of 10 μM (data not shown)
T2 sequence (P14061 1-328): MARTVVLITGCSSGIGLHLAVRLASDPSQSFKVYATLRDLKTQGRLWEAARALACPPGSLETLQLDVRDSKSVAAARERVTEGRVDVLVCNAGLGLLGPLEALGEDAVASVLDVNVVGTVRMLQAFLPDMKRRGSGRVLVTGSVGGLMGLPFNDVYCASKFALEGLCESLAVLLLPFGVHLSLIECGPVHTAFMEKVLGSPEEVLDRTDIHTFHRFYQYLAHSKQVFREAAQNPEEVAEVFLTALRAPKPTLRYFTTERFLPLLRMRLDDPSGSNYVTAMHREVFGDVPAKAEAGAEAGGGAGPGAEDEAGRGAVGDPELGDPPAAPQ

Sequence of human 11β-HSD1 (P28845 whole entry): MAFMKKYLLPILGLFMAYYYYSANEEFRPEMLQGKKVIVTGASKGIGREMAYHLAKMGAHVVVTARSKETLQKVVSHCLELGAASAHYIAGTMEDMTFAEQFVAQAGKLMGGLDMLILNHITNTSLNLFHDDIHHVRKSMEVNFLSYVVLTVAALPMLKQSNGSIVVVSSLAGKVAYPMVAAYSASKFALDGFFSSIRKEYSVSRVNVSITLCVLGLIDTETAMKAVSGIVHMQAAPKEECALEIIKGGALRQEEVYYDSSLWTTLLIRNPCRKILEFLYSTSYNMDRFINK

pIC50 (human 11β-HSD1)	melting point	Structure (SMILES)	other results
7.21	124 to 125 °C	Cn1ccnc1S(=O)(=O)CC(=O)C12CC3CC(CC(C3)C1)C2 [Compound 35, 1-(Adamantan-1-yl)-2-(1-methyl-1H-imidazole-2-sulfonyl)ethanone]	–
7.39	75 to 79 °C	O=C(C[S+]([O-])Cc1ccco1)C12CC3CC(CC(C3)C1)C2 (stereo not shown) [Compound 15, 1-(Adamantan-1-yl)-2-(furan-2-ylmethanesulfinyl)ethanone]	pIC50 (mouse 11β-HSD1): 7.42
6.39	57 to 58 °C	O=C(COCc1cccs1)C12CC3CC(CC(C3)C1)C2 [Compound 6, 1-(Adamantan-1-yl)-2-(thiophen-2-ylmethoxy)ethanone]	–
7.39	89 to 91 °C	O=C(COCc1nccs1)C12CC3CC(CC(C3)C1)C2 [Compound 8, 1-(Adamantan-1-yl)-2-(1,3-thiazol-2-ylmethoxy)ethanone]	pIC50 (mouse 11β-HSD1): 7.74
6.82	–	COCc1nnc(SCC(=O)C23CC4CC(CC(C4)C2)C3)n1C [Compound 41, 1-(Adamantan-1-yl)-2-{[5-(methoxymethyl)-4-methyl-4H-1,2,4-triazol-3-yl]sulfanyl}ethanone]	–
5.75	202 to 204 °C	Nc1nnc(S(=O)(=O)CC(=O)C23CC4CC(CC(C4)C2)C3)s1 [Compound 49, 1-(Adamantan-1-yl)-2-(5-amino-1,3,4-thiadiazole-2-sulfonyl)ethanone]	–
–	77 to 80 °C	Cc1csc(COCC(=O)C23CC4CC(CC(C4)C2)C3)n1 [Compound 9, 1-(Adamantan-1-yl)-2-[(4-methyl-1,3-thiazol-2-yl)methoxy]ethanone]	–
6.55	58 to 60 °C	O=C(COCc1ccsc1)C12CC3CC(CC(C3)C1)C2 [Compound 7, 1-(Adamantan-1-yl)-2-(thiophen-3-ylmethoxy)ethanone]	–
6.61	55 to 58 °C	O=C(CSCc1nccs1)C12CC3CC(CC(C3)C1)C2 [Compound 12, 1-(Adamantan-1-yl)-2-[(1,3-thiazol-2-ylmethyl)sulfanyl]ethanone]	–
7.57	124.5 to 127 °C	Cn1cnnc1[S+]([O-])CC(=O)C12CC3CC(CC(C3)C1)C2 (stereo not shown) [Compound 32, 1-(Adamantan-1-yl)-2-(4-methyl-4H-[1,2,4]triazole-3-sulfinyl)ethanone]	pIC50 (mouse 11β-HSD1): 5.51
7.32	86 to 89 °C	Cn1ccnc1[S+]([O-])CC(=O)C12CC3CC(CC(C3)C1)C2 (stereo not shown) [Compound 31, 1-(Adamantan-1-yl)-2-(1-methyl-1H-imidazole-2-sulfinyl)ethanone]	pIC50 (mouse 11β-HSD1): 6.92; Papp A→B at 20 μM [1]: 44 ×10⁻⁶ cm/s; inhibition against human 11β-HSD2 (human 11β-HSD2): inactive; inhibition against 17β-HSD1 (17β-HSD1): inactive
7.02	149 to 150 °C	Cn1cnnc1S(=O)(=O)CC(=O)C12CC3CC(CC(C3)C1)C2 [Compound 36, 1-(Adamantan-1-yl)-2-(4-methyl-4H-[1,2,4]triazole-3-sulfonyl)ethanone]	–
7.44	–	Cc1nnc(SCC(=O)C23CC4CC(CC(C4)C2)C3)n1C [Compound 38, 1-(Adamantan-1-yl)-2-[(4,5-dimethyl-1,2,4-triazol-3-yl)sulfanyl]ethanone]	pIC50 (mouse 11β-HSD1): 6.61; inhibition against human 11β-HSD2 (human 11β-HSD2): inactive; inhibition against 17β-HSD1 (17β-HSD1): inactive

The remaining lines, values behind:

Structure (SMILES)	pIC50 (human 11β-HSD1)	melting point	other results
Cc1csc(CSCC(=O)C23CC4CC(CC(C4)C2)C3)n1 [Compound 13, 1-(Adamantan-1-yl)-2-{[(4-methyl-1,3-thiazol-2-yl)methyl]sulfanyl}ethanone]	6.49	–	–
Cc1nnc(SCC(=O)C23CC4CC(CC(C4)C2)C3)s1 [Compound 29, 1-(Adamantan-1-yl)-2-(5-methyl-[1,3,4]thiadiazol-2-ylsulfanyl)-ethanone]	–	102 to 105 °C	–
CN(C)C(=O)c1ccc(CSCC(=O)C23CC4CC(CC(C4)C2)C3)o1 [Compound 20, 5-({[2-(Adamantan-1-yl)-2-oxoethyl]sulfanyl}methyl)-N,N-dimethylfuran-2-carboxamide]	6.82	–	–
Cc1nnc([S+]([O-])CC(=O)C23CC4CC(CC(C4)C2)C3)s1 (stereo not shown) [Compound 33, 1-(Adamantan-1-yl)-2-(5-methyl-[1,3,4]thiadiazole-2-sulfinyl)ethanone]	7.59	127 to 129 °C	pIC50 (mouse 11β-HSD1): 7.36
O=C(CSCc1ccco1)C12CC3CC(CC(C3)C1)C2 [Compound 11, 1-(Adamantan-1-yl)-2-(furan-2-ylmethylsulfanyl)-ethanone]	6.79	–	–
Nc1nnc(SCC(=O)C23CC4CC(CC(C4)C2)C3)s1 [Compound 48, 1-(Adamantan-1-yl)-2-[(5-amino-1,3,4-thiadiazol-2-yl)sulfanyl]ethanone]	7.15	198 to 199 °C	–
O=C(CSc1nnc(C2CC2)n1C1CC1)C12CC3CC(CC(C3)C1)C2 [Compound 43, 1-(Adamantan-1-yl)-2-[(4,5-dicyclopropyl-4H-1,2,4-triazol-3-yl)sulfanyl]ethanone]	5.73	117 to 119 °C	–
COC(=O)Cc1nnc(SCC(=O)C23CC4CC(CC(C4)C2)C3)n1C [Compound 42, Methyl 2-(5-{[2-(adamantan-1-yl)-2-oxoethyl]sulfanyl}-4-methyl-4H-1,2,4-triazol-3-yl)acetate]	7.01	–	–
O=C(CSc1cccs1)C12CC3CC(CC(C3)C1)C2 [Compound 26, 1-(Adamantan-1-yl)-2-(thiophen-2-ylsulfanyl)-ethanone]	7.00	69 to 72 °C	–
COC(=O)c1ccc(CSCC(=O)C23CC4CC(CC(C4)C2)C3)o1 [Compound 18, Methyl 5-({[2-(adamantan-1-yl)-2-oxoethyl]sulfanyl}methyl)furan-2-carboxylate]	6.58	–	–
Cn1ccnc1SCC(=O)C12CC3CC(CC(C3)C1)C2 [Compound 27, 1-(Adamantan-1-yl)-2-(1-methyl-1H-imidazol-2-ylsulfanyl)-ethanone]	7.03	65 to 69 °C	–
Cn1c(SCC(=O)C23CC4CC(CC(C4)C2)C3)nnc1-c1cccs1 [Compound 44, 1-(Adamantan-1-yl)-2-{[4-methyl-5-(thiophen-2-yl)-4H-1,2,4-triazol-3-yl]sulfanyl}ethanone]	5.23	156 to 157 °C	–
CN(C)c1nnc(SCC(=O)C23CC4CC(CC(C4)C2)C3)s1 [Compound 45, 1-(Adamantan-1-yl)-2-{[5-(dimethylamino)-1,3,4-thiadiazol-2-yl]sulfanyl}ethanone]	5.40	–	–
O=C(CSCc1cccs1)C12CC3CC(CC(C3)C1)C2 [Compound 10, 1-(Adamantan-1-yl)-2-(thiophen-2-ylmethylsulfanyl)ethanone]	6.84	–	–
CCSc1nnc(SCC(=O)C23CC4CC(CC(C4)C2)C3)s1 [Compound 47, 1-(Adamantan-1-yl)-2-{[5-(ethylsulfanyl)-1,3,4-thiadiazol-2-yl]sulfanyl}ethanone]	–	–	inhibition at 1 µM (human 11β-HSD1): 68%
Cn1c(SCC(=O)C23CC4CC(CC(C4)C2)C3)nnc1C1CC1 [Compound 40, 1-(Adamantan-1-yl)-2-[(5-cyclopropyl-4-methyl-4H-1,2,4-triazol-3-yl)sulfanyl]ethanone]	6.89	–	–
Cc1nnc(SCC(=O)C23CC4CC(CC(C4)C2)C3)n1C(C)C [Compound 39, 1-(Adamantan-1-yl)-2-{[5-methyl-4-(propan-2-yl)-4H-1,2,4-triazol-3-yl]sulfanyl}ethanone]	6.86	–	–
CSc1nnc(SCC(=O)C23CC4CC(CC(C4)C2)C3)s1 [Compound 46, 1-(Adamantan-1-yl)-2-{[5-(methylsulfanyl)-1,3,4-thiadiazol-2-yl]sulfanyl}ethanone]	6.51	133.5 to 135 °C	–
O=C(O)c1ccc(CSCC(=O)C23CC4CC(CC(C4)C2)C3)o1 [Compound 19, 5-(((2-(Adamantan-1-yl)-2-oxoethyl)thio)methyl)furan-2-carboxylic acid]	–	–	inhibition at 1 µM (human 11β-HSD1): 67%
CC(=O)Nc1nnc(SCC(=O)C23CC4CC(CC(C4)C2)C3)s1 [Compound 50, N-(5-{[2-(Adamantan-1-yl)-2-oxoethyl]sulfanyl}-1,3,4-thiadiazol-2-yl)acetamide]	6.07	–	–
